From ChEMBL document CHEMBL4425120, “N1-Azinylsulfonyl-1H-indoles: 5-HT6 Receptor Antagonists with Procognitive and Antidepressant-Like Properties” (ACS Med Chem Lett, 2016)
Activity calls are given as the source filed them. The rule behind the calls is not given here.

Legend:
Cytochrome P450 1A2 = Cytochrome P450 1A2 (Homo sapiens, UniProt P05177); test: Inhibition of human CYP1A2 expressed in supersomes assessed as caffeine 3-N-demethylation after 15 mins by HPLC analysis; type: ADME
Rattus norvegicus [1] = test: Antianxietic activity in Wistar rat assessed as increase in number of licks accepted at 0.1 to 1 mg/kg, ip measured for 5 mins by Vogel conflict drinking test; type: functional, organism-based
[2] = target: 5-hydroxytryptamine receptor 6 (Homo sapiens, UniProt P50406); test: Antagonist activity at human recombinant 5-HT6 receptor expressed in CHO cells assessed as inhibition of serotonin-induced intracellular cAMP accumulation after 30 mins by HTRF assay; type: functional, cell-based
Rattus norvegicus [3] = test: Antianxietic activity in Wistar rat assessed as increase in number of shocks accepted at 0.1 to 1 mg/kg, ip measured for 5 mins by Vogel conflict drinking test; type: functional, organism-based
[4] = Mutagenicity in Salmonella typhimurium TA98 at 0.2 to 16 ug/ml after 48 hrs by Ames test; type: toxicity; conditions: salmonella enterica subsp. enterica serovar typhimurium
[5] = Mutagenicity in Salmonella typhimurium TA1537 at 0.2 to 16 ug/ml after 48 hrs by Ames test; type: toxicity; conditions: salmonella enterica subsp. enterica serovar typhimurium
[6] = Intrinsic clearance in rat liver microsomes at 20 uM after 15 mins in presence of NADPH-regenerating system by UPLC/MS analysis; type: ADME, Microsome; conditions: read-out: CLH
[7] = target: 5-hydroxytryptamine receptor 2A (Homo sapiens, UniProt P28223); test: Displacement of [3H]-Ketanserin from human 5-HT2A receptor expressed in HEK293 cells by microbeta liquid scintillation counting; type: cell-based
Method in brief: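 Ki values reported as the mean of two independent radioligand binding experiments.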

Rattus norvegicus [8] = test: Cognitive enhancing effect in ip dosed Sprague-Dawley rat assessed as reversal of PCP induced memory deficit administered 1 hour and 15 mins before familiarization phase by novel object recognition test; type: functional; conditions: for minimal effective dose: read-out: MED
Method in brief: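 Memory deficit induced with PCP in rats. Test and reference agents were given i.p., and the reversal of the deficit in novel-object recognition was scored. Data are mean ± SEM, n = 7–12 animals per group, compared against the vehicle and PCP groups.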

[9] = Toxicity in Sprague-Dawley rat assessed as effect on locomotory activity at 0.1 to 1 mg/kg, ip measured for 5 mins by open field test; type: organism-based; conditions: in vivo
[10] = Solubility of the compound at pH 2; type: physicochemical; conditions: buffer
Rattus norvegicus [11] = test: Antianxietic activity in Wistar rat assessed as increase in number of shocks accepted at 0.3 to 3 mg/kg, ip measured for 5 mins by Vogel conflict drinking test; type: functional, organism-based
Rattus norvegicus [12] = test: Antianxietic activity in Wistar rat assessed as increase in number of licks accepted at 0.3 to 3 mg/kg, ip measured for 5 mins by Vogel conflict drinking test; type: functional, organism-based
[13] = target: Muscarinic acetylcholine receptor M5 (Homo sapiens) (UniProt P08912); test: Displacement of [3H]4-DAMP from human recombinant muscarinic M5 receptor expressed in CHO cells after 60 mins by scintillation counting; type: cell-based
Rattus norvegicus [14] = test: Antidepressant activity in Sprague-Dawley rat assessed as increase in climbing time at 0.1 mg/kg, ip adminstered 60 mins prior to testing measured for 5 mins by forced swimming test; type: functional, organism-based
Method in brief: (§1)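 Modified forced swim test in rats with i.p. dosing. Immobility time and climbing time were scored. Data are mean ± SEM, n = 7–8 animals per group, compared against the vehicle-treated group.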

Rattus norvegicus [15] = test: Antidepressant activity in Sprague-Dawley rat assessed as reduction in immobility time at 0.1 mg/kg, ip adminstered 60 mins prior to testing measured for 5 mins by forced swimming test; type: functional, organism-based; method in brief: as §1

Chain of Cytochrome P450 1A2 (P05177 whole entry): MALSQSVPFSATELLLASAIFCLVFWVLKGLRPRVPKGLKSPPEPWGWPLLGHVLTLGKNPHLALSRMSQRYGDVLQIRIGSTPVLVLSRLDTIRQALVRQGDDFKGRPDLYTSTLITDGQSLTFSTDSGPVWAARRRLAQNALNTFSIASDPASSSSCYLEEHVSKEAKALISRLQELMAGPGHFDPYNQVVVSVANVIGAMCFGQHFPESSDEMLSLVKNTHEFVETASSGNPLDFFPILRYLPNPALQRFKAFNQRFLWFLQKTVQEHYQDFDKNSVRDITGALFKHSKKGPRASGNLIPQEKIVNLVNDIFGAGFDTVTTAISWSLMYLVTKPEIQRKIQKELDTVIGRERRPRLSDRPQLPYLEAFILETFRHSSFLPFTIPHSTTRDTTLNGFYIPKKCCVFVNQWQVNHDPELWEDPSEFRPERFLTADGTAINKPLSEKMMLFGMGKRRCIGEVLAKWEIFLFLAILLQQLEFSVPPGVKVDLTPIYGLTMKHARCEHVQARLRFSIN
Chain of 5-hydroxytryptamine receptor 2A (P28223 whole entry): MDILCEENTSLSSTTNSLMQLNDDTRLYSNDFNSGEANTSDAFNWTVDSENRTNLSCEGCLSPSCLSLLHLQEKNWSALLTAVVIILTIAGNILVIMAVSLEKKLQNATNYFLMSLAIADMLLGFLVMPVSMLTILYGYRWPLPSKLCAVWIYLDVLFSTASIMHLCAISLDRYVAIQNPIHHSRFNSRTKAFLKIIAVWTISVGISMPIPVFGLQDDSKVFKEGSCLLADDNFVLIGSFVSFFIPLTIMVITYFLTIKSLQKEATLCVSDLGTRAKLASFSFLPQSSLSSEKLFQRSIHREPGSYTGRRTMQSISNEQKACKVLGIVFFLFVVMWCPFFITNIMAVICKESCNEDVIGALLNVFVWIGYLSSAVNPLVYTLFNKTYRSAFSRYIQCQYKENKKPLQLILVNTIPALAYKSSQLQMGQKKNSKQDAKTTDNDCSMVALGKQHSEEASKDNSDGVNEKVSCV
Chain of 5-hydroxytryptamine receptor 6 (P50406 whole entry): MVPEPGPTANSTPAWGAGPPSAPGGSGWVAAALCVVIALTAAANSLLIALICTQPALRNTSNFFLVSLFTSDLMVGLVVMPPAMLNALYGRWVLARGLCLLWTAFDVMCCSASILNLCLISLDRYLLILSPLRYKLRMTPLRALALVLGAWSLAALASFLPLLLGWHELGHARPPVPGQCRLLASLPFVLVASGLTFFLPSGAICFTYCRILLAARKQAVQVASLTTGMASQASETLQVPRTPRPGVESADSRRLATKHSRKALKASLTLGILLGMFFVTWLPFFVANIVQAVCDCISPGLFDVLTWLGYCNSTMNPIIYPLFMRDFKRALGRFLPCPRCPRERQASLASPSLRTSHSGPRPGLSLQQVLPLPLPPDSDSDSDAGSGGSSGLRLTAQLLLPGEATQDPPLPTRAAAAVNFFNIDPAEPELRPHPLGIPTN
Chain of Muscarinic acetylcholine receptor M5 (Homo sapiens) (P08912 whole entry): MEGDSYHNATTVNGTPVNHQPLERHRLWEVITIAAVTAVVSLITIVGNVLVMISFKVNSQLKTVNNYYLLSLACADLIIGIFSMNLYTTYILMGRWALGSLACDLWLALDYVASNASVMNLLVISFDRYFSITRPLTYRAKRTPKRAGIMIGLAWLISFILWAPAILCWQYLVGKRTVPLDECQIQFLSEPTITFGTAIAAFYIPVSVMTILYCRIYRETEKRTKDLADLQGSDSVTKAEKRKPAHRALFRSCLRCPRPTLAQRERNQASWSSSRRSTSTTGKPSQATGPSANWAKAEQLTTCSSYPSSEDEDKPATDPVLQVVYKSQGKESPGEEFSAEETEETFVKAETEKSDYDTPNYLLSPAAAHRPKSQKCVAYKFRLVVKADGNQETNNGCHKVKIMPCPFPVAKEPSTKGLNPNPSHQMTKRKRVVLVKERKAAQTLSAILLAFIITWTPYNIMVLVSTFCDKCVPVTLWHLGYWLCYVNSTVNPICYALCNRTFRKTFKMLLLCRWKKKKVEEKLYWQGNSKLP

SMILES	IC50 (Cytochrome P450 1A2)	Activity (Rattus norvegicus [1])	Kb [2]	Activity (Rattus norvegicus [3])	Activity [4]	Activity [5]	microsomal CLint at 20 µM [6]	Ki [7]	Activity (Rattus norvegicus [8])	minimal effective dose (Rattus norvegicus [8])	Activity [9]	solubility [10]	Activity (Rattus norvegicus [11])	Activity (Rattus norvegicus [12])	inhibition [13]	Activity (Rattus norvegicus [14])	Activity (Rattus norvegicus [15])
COc1ccc2c(c1)c(C1=CCNCC1)cn2S(=O)(=O)c1ccc2cccnc2c1	100000 nM	inactive	4.4 nM	inactive	Non-Toxic	Non-Toxic	18 µL/min/mg	1000 nM	Dose-dependent effect	1 mg/kg	Non-Toxic	> 5000 µg/mL	–	–	–	–	–
COc1ccc2c(c1)c(C1=CCNCC1)cn2S(=O)(=O)c1cncc2ccccc12	100000 nM	–	5.6 nM	–	Non-Toxic	Non-Toxic	10 µL/min/mg	3350 nM	Dose-dependent effect	1 mg/kg	Non-Toxic	> 5000 µg/mL	inactive	inactive	3%	Active	Active
